Data from paper PMC10401071 (Cancer Discovery, 2023).
Read-outs that look alike come from different tables or passages of the source.

Assays:
[1] = test system: growth differentiation factor 15 (GDF-15); format: in vivo, human; details: all dose-escalation cohorts, both arms
Method in brief: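 Blood drawn for GDF-15, a circulating downstream p53 marker measured as a target-engagement surrogate. Dosing was oral, day 1 every 21 days or days 1 and 8 every 28 days. Cycle 1 sampling: 5 min pre-dose; 1, 2, 3, 4, 5, 6 and 8 h post-dose on day 1; once on days 2, 3, 4, 5 and 8. All dose-escalation cohorts, both arms.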

SJSA-1 = SJSA-1 proliferation assay, in vitro; cited from earlier work
[2] = format: in vivo, human
Method in brief: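 Adults with advanced solid tumours (ECOG 0–1; TP53 wild-type or unknown) received oral test compound on day 1 of 21-day cycles or days 1 and 8 of 28-day cycles, until progression or unacceptable toxicity. Antiemetic prophylaxis followed guidelines. AE incidence and severity were graded per NCI CTCAE v5.0 and summarised descriptively.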

Compound: Cc1c(C(=O)O)ccc2c3n(nc12)[C@@H]1[C@H](C3)N(CC2CC2)[C@@]2(C(=O)Nc3cc(Cl)ccc32)[C@H]1c1cccc(Cl)c1F [brigimadlin]
- growth differentiation factor 15 levels (target engagement) [1]: time- and dose-dependent increases
- IC50 (SJSA-1): 12 nM
- Any AE ([2]; All patients (N = 54)): 54 (100.0) n (%)
- Any AE (any cause) leading to study drug discontinuation ([2]; All patients (N = 54)): 3 (5.6) n (%)
- Any AE (any cause) leading to study drug dose reduction ([2]; All patients (N = 54)): 19 (35.2) n (%)
- Any TRAE ([2]; All patients (N = 54)): 50 (92.6) n (%)
- Any grade ≥3 AE ([2]; All patients (N = 54)): 33 (61.1) n (%)
- Any grade ≥3 TRAE ([2]; All patients (N = 54)): 25 (46.3) n (%)
- Serious AEs (any cause) ([2]; All patients (N = 54)): 18 (33.3) n (%)
- TRAE Alopecia, All grades ([2]; All patients (N = 54)): 12 (22.2) n (%)
- TRAE Alopecia, Grade ≥3 ([2]; All patients (N = 54)): 0 n (%)
- TRAE Anemia, All grades ([2]; All patients (N = 54)): 16 (29.6) n (%)
- TRAE Anemia, Grade ≥3 ([2]; All patients (N = 54)): 5 (9.3) n (%)
- TRAE Decreased appetite, All grades ([2]; All patients (N = 54)): 17 (31.5) n (%)
- TRAE Decreased appetite, Grade ≥3 ([2]; All patients (N = 54)): 0 n (%)
- TRAE Decreased lymphocyte count, All grades ([2]; All patients (N = 54)): 7 (13.0) n (%)
- TRAE Decreased lymphocyte count, Grade ≥3 ([2]; All patients (N = 54)): 4 (7.4) n (%)
- TRAE Decreased weight, All grades ([2]; All patients (N = 54)): 4 (7.4) n (%)
- TRAE Decreased weight, Grade ≥3 ([2]; All patients (N = 54)): 0 n (%)
- TRAE Decreased white blood cell count, All grades ([2]; All patients (N = 54)): 13 (24.1) n (%)
- TRAE Decreased white blood cell count, Grade ≥3 ([2]; All patients (N = 54)): 7 (13.0) n (%)
- TRAE Diarrhea, All grades ([2]; All patients (N = 54)): 16 (29.6) n (%)
- TRAE Diarrhea, Grade ≥3 ([2]; All patients (N = 54)): 0 n (%)
- TRAE Dysgeusia, All grades ([2]; All patients (N = 54)): 10 (18.5) n (%)
- TRAE Dysgeusia, Grade ≥3 ([2]; All patients (N = 54)): 0 n (%)
- TRAE Fatigue, All grades ([2]; All patients (N = 54)): 25 (46.3) n (%)
- TRAE Fatigue, Grade ≥3 ([2]; All patients (N = 54)): 1 (1.9) n (%)
- TRAE Gastroesophageal reflux disease, All grades ([2]; All patients (N = 54)): 5 (9.3) n (%)
- TRAE Gastroesophageal reflux disease, Grade ≥3 ([2]; All patients (N = 54)): 0 n (%)
- TRAE Increased alanine aminotransferase, All grades ([2]; All patients (N = 54)): 3 (5.6) n (%)
- TRAE Increased alanine aminotransferase, Grade ≥3 ([2]; All patients (N = 54)): 0 n (%)
- TRAE Increased aspartate aminotransferase, All grades ([2]; All patients (N = 54)): 5 (9.3) n (%)
- TRAE Increased aspartate aminotransferase, Grade ≥3 ([2]; All patients (N = 54)): 0 n (%)
- TRAE Nausea, All grades ([2]; All patients (N = 54)): 40 (74.1) n (%)
- TRAE Nausea, Grade ≥3 ([2]; All patients (N = 54)): 4 (7.4) n (%)
- TRAE Neutropenia, All grades ([2]; All patients (N = 54)): 16 (29.6) n (%)
- TRAE Neutropenia, Grade ≥3 ([2]; All patients (N = 54)): 13 (24.1) n (%)
- TRAE Thrombocytopenia, All grades ([2]; All patients (N = 54)): 24 (44.4) n (%)
- TRAE Thrombocytopenia, Grade ≥3 ([2]; All patients (N = 54)): 14 (25.9) n (%)
- TRAE Vomiting, All grades ([2]; All patients (N = 54)): 28 (51.9) n (%)
- TRAE Vomiting, Grade ≥3 ([2]; All patients (N = 54)): 1 (1.9) n (%)
- patients with neutropenia leading to dose reduction ([2]; D1D8q4w): four
- patients with thrombocytopenia leading to dose reduction ([2]; D1D8q4w): four
- serious AE thrombocytopenia ([2]; D1D8q4w): three
- Any AE ([2]; D1D8q4w (n = 25)): 25 (100.0) n (%)
- Any AE (any cause) leading to study drug discontinuation ([2]; D1D8q4w (n = 25)): 1 (4.0) n (%)
- Any AE (any cause) leading to study drug dose reduction ([2]; D1D8q4w (n = 25)): 8 (32.0) n (%)
- Any TRAE ([2]; D1D8q4w (n = 25)): 23 (92.0) n (%)
- Any grade ≥3 AE ([2]; D1D8q4w (n = 25)): 12 (48.0) n (%)
- Any grade ≥3 TRAE ([2]; D1D8q4w (n = 25)): 8 (32.0) n (%)
- Serious AEs (any cause) ([2]; D1D8q4w (n = 25)): 9 (36.0) n (%)
- TRAE Alopecia, All grades ([2]; D1D8q4w (n = 25)): 6 (24.0) n (%)
- TRAE Alopecia, Grade ≥3 ([2]; D1D8q4w (n = 25)): 0 n (%)
- TRAE Anemia, All grades ([2]; D1D8q4w (n = 25)): 4 (16.0) n (%)
- TRAE Anemia, Grade ≥3 ([2]; D1D8q4w (n = 25)): 2 (8.0) n (%)
- TRAE Decreased appetite, All grades ([2]; D1D8q4w (n = 25)): 7 (28.0) n (%)
- TRAE Decreased appetite, Grade ≥3 ([2]; D1D8q4w (n = 25)): 0 n (%)
- TRAE Decreased lymphocyte count, All grades ([2]; D1D8q4w (n = 25)): 2 (8.0) n (%)
- TRAE Decreased lymphocyte count, Grade ≥3 ([2]; D1D8q4w (n = 25)): 1 (4.0) n (%)
- TRAE Decreased weight, Grade ≥3 ([2]; D1D8q4w (n = 25)): 0 n (%)
- TRAE Decreased white blood cell count, All grades ([2]; D1D8q4w (n = 25)): 4 (16.0) n (%)
- TRAE Decreased white blood cell count, Grade ≥3 ([2]; D1D8q4w (n = 25)): 2 (8.0) n (%)
- TRAE Diarrhea, All grades ([2]; D1D8q4w (n = 25)): 8 (32.0) n (%)
- TRAE Diarrhea, Grade ≥3 ([2]; D1D8q4w (n = 25)): 0 n (%)
- TRAE Dysgeusia, All grades ([2]; D1D8q4w (n = 25)): 5 (20.0) n (%)
- TRAE Dysgeusia, Grade ≥3 ([2]; D1D8q4w (n = 25)): 0 n (%)
- TRAE Fatigue, All grades ([2]; D1D8q4w (n = 25)): 10 (40.0) n (%)
- TRAE Fatigue, Grade ≥3 ([2]; D1D8q4w (n = 25)): 0 n (%)
- TRAE Gastroesophageal reflux disease, All grades ([2]; D1D8q4w (n = 25)): 3 (12.0) n (%)
- TRAE Gastroesophageal reflux disease, Grade ≥3 ([2]; D1D8q4w (n = 25)): 0 n (%)
- TRAE Increased alanine aminotransferase, All grades ([2]; D1D8q4w (n = 25)): 0 n (%)
